Laboratory results published in ChEMBL document CHEMBL2086311, “UDP made a highly promising stable, potent, and selective P2Y6-receptor agonist upon introduction of a boranophosphate moiety” (Bioorg Med Chem, 2012).
pEC50: −log10 of the molar value. The source made the active and inactive calls. No cut-off for these calls is given here.

Legend:
[1] = target: T1, P2Y purinoceptor 4 (Homo sapiens, UniProt P51582); assay: Agonist activity at human GFP-tagged P2Y4 receptor expressed in human 1321N1 cells assessed as intracellular calcium mobilization up to 100 uM by fura2/AM-based fluorescence spectrophotometry; format: functional, cell-based
Summary of the method: (§1)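 Human P2Y2, P2Y4 or P2Y6 receptors with GFP fusion, stably expressed in 1321N1 astrocytoma cells (no endogenous P2X/P2Y), selected with 0.5 mg/mL G418. Cells on coverslips at ~80% density were loaded with 2 µM fura 2/AM plus 0.02% pluronic acid in Na-HBS pH 7.4 for 30 min at 37 °C. Nucleotide was superfused at 37 °C, usually 10^-8 to ≥10^-5 M, sometimes to 10^-4 M. Read-out was 340/380 nm excitation ratio at 510 nm emission. Values are mean maximal amplitude ± SE.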

[2] = target: T2, P2Y purinoceptor 6 (Homo sapiens, UniProt Q15077); assay: Agonist activity at human GFP-tagged P2Y6 receptor expressed in human 1321N1 cells assessed as intracellular calcium mobilization by fura2/AM-based fluorescence spectrophotometry; format: functional, cell-based; summary of the method: as §1
[3] = target: P2Y purinoceptor 2 (Homo sapiens) (UniProt P41231); assay: Agonist activity at human GFP-tagged P2Y2 receptor expressed in human 1321N1 cells assessed as intracellular calcium mobilization up to 100 uM by fura2/AM-based fluorescence spectrophotometry; format: functional, cell-based; summary of the method: as §1
[4] = Agonist activity at P2Y6 receptor in New Zealand White rabbit osteoclasts assessed as intracellular calcium mobilization by fura2-based microfluorimetric technique; format: functional, cell-based; details: Oryctolagus cuniculus
[5] = target: T1, P2Y purinoceptor 4; assay: Agonist activity at human GFP-tagged P2Y4 receptor expressed in human 1321N1 cells assessed as intracellular calcium mobilization by fura2/AM-based fluorescence spectrophotometry; format: functional, cell-based; summary of the method: as §1
[6] = target: T3, NPP3 (ectonucleotide pyrophosphatase/phosphodiesterase family member 3) (Homo sapiens, UniProt O14638); assay: Hydrolytic stability of the compound assessed as human NPP3-mediated hydrolysis after 3 hrs by HPLC analysis; format: ADME; details: human NPP3 enzyme, read-out: Activity
T3 sequence (O14638 whole entry): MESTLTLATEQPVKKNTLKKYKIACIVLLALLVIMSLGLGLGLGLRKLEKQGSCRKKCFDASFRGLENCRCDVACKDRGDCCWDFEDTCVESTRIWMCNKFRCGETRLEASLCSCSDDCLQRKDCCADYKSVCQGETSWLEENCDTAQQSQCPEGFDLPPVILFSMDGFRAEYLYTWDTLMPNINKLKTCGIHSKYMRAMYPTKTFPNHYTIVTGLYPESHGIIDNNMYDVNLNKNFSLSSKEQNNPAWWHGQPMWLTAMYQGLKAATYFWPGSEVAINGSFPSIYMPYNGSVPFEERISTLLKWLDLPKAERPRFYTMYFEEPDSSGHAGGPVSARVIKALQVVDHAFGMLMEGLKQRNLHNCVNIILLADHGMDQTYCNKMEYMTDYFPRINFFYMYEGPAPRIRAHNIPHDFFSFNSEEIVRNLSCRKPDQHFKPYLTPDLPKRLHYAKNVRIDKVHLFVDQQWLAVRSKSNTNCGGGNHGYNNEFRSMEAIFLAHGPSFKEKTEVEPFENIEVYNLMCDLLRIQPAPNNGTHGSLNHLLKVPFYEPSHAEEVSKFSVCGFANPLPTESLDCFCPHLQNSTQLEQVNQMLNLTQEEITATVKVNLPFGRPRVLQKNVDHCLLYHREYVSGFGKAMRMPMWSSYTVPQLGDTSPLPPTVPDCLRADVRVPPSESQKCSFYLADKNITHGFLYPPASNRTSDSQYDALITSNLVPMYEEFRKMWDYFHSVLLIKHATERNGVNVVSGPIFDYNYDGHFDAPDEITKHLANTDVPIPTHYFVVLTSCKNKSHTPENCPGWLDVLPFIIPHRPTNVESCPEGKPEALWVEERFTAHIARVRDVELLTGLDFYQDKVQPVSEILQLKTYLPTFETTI
Summary of the method: (§2)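 Human NPP1 (56.15 µg) or NPP3 (57.78 µg) extract was pre-incubated 3 min at 37 °C in 1 mM CaCl2, 200 mM NaCl, 10 mM KCl, 100 mM Tris pH 8.5. Reaction was started with 4 mM compound stock and stopped after 2 h (NPP1) or 3 h (NPP3) in ice-cold 1 M perchloric acid, then neutralized with KOH. HPLC measured the nucleoside monophosphate peak area minus a no-enzyme acid control. Mean ± S.D. of two experiments.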

[7] = tested on: Serum; assay: Drug metabolism in human serum assessed as nucleoside 5'-monophosphate formation incubated up to 24 hrs by HPLC analysis; format: ADME, cell-free
Summary of the method: (§3)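 Samples held 0.1 mg compound with human blood serum (180 µL) and RPMI-1640 (540 µL) at 37 °C for 0–24 h. At each time point they were heated to 80 °C for 30 min, treated with CM Sephadex, centrifuged and chloroform-extracted. Analysis was reverse-phase HPLC on peak integrals. Degradation was taken relative to a no-serum control carried through the same workup, and half-lives came from the time course.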

[8] = tested on: Serum; assay: Drug metabolism in human serum assessed as nucleoside formation incubated up to 24 hrs by HPLC analysis; format: ADME, cell-free; summary of the method: as §3
[9] = Half life in human serum by HPLC analysis; format: ADME, cell-free
Summary of the method: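 Compound (0.1 mg) incubated with human blood serum and RPMI-1640 medium at 37 °C for 0–24 h. Samples taken at 0.5–12 h intervals, heated to 80 °C for 30 min, treated with CM Sephadex and extracted with chloroform. Analysed by reverse-phase HPLC. Degradation from peak integration, corrected against a serum-free control given the same workup.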

[10] = target: T4, NPP1 (ectonucleotide pyrophosphatase/phosphodiesterase family member 1) (Homo sapiens, UniProt P22413); assay: Hydrolytic stability of the compound assessed as human NPP1-mediated hydrolysis after 2 hrs by HPLC analysis; format: ADME; details: human NPP1 enzyme, read-out: Activity
T4 sequence (P22413 whole entry): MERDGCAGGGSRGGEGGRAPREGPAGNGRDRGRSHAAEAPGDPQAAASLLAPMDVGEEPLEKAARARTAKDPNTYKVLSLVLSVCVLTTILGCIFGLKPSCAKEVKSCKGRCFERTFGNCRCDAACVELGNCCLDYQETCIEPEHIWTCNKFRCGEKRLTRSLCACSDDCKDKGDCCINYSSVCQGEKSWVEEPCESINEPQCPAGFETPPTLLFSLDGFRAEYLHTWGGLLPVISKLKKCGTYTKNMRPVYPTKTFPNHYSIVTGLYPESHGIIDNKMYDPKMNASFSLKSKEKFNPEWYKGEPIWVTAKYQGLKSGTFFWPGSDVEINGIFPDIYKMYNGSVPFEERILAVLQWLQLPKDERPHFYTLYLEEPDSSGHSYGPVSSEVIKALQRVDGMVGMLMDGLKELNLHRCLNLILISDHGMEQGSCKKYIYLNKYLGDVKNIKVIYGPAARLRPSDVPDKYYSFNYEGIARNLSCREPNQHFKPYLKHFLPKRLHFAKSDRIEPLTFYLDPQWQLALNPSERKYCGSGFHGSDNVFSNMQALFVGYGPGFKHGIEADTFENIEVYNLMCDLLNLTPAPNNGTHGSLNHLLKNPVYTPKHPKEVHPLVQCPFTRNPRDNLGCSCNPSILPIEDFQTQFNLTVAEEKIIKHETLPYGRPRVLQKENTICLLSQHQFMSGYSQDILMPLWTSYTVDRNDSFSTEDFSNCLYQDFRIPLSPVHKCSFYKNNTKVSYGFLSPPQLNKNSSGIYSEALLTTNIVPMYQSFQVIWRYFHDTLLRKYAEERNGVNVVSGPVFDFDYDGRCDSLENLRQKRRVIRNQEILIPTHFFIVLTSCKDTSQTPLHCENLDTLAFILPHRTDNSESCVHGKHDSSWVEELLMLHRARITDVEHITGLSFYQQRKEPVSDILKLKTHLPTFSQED
Summary of the method: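 Human NPP1 extract (56.15 µg) pre-incubated 3 min at 37 °C in 1 mM CaCl2, 200 mM NaCl, 10 mM KCl, 100 mM Tris pH 8.5. Reaction started with 4 mM compound stock and stopped at 2 h in ice-cold 1 M perchloric acid, then neutralized with KOH. Reverse-phase HPLC. Nucleoside monophosphate peak area taken minus an acid-treated no-enzyme control. Mean of two experiments.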

[11] = target: T2, P2Y purinoceptor 6; assay: Ratio of UDP EC50 to compound EC50 for human GFP-tagged P2Y6 receptor
Summary of the method: (§4)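 Human P2Y6 receptor-GFP construct stably expressed in 1321N1 astrocytoma cells (no endogenous P2X/P2Y). Cells loaded with 2 µM fura-2/AM plus 0.02% pluronic acid in Na-HBS (pH 7.4), 30 min, 37 °C. Superfused at 37 °C with nucleotide, usually 10^-8 M to at least 10^-5 M. [Ca2+]i read as 340/380 nm excitation ratio, emission 510 nm. EC50 from concentration–response curves.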

[12] = target: T2, P2Y purinoceptor 6; assay: Agonist activity at human P2Y6 receptor; format: functional; summary of the method: as §4
[13] = Half life in KCl/HCl buffer by 31P-NMR analysis at pH 1.4; format: physicochemical
Summary of the method: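 Sodium salt dissolved in KCl/HCl buffer pH 1.4 containing D2O, held at 37 °C. 31P NMR spectra taken at 15 min, 1 h or 24 h intervals, about every 24 h in multi-day runs. Hydrolysis rate taken from change in integration of one starting-material phosphate signal over time, fit to a pseudo-first-order model.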

[14] = target: T5, Ectonucleotide pyrophosphatase/phosphodiesterase family member 1 (Homo sapiens, UniProt P22413); assay: Hydrolytic stability of the compound assessed as human NPP1-mediated hydrolysis measuring UMP formation after 2 hrs by HPLC analysis; format: ADME; set-up: scale not given: the % may be the effect or the level left; summary of the method: as §2
T5 sequence (P22413 whole entry): T4 sequence (P22413 whole entry)

P2Y purinoceptor 2 (Homo sapiens), sequence (P41231 whole entry): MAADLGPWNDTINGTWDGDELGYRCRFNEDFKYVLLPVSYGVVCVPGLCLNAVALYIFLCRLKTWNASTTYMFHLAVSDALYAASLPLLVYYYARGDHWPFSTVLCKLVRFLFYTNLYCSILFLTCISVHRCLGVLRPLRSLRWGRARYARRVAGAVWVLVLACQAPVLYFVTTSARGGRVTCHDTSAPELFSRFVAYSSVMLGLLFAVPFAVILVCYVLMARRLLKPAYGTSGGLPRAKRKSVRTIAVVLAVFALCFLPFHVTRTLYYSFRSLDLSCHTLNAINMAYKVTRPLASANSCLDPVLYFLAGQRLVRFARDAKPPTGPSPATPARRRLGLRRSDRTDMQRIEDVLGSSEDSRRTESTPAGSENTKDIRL
T1 sequence (P51582 whole entry, the tested form may be a part): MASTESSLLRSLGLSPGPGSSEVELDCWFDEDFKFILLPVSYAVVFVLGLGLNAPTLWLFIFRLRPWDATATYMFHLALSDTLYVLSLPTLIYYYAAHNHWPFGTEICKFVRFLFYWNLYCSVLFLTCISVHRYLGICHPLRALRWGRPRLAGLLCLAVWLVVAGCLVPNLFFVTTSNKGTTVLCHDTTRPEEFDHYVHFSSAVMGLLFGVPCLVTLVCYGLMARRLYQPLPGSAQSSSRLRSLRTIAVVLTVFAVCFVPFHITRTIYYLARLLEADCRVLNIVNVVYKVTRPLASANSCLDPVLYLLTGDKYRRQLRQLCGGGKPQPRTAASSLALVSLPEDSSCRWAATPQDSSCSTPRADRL
T2 sequence (Q15077 whole entry): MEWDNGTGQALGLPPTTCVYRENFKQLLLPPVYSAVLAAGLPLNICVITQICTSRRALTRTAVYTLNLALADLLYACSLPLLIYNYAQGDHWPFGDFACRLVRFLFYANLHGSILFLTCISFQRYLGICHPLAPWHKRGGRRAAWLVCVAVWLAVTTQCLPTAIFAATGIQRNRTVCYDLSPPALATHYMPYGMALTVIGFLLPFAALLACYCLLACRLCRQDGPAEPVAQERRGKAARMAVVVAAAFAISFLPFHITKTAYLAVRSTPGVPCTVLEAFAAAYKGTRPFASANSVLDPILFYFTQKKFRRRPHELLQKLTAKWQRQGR

B[P@](=O)(OC[C@H]1O[C@@H](n2cc(OC)c(=O)[nH]c2=O)[C@H](O)[C@@H]1O)OP(=O)(O)OP(=O)(O)OC[C@H]1O[C@@H](n2cc(OC)c(=O)[nH]c2=O)[C@H](O)[C@@H]1O
Activity [1]: inactive | pEC50 [2]: 5.66 | Activity [3]: inactive

O=c1ccn([C@@H]2O[C@H](COP(=O)(O)OP(=O)(O)OP(=O)(O)OC[C@H]3O[C@@H](n4ccc(=O)[nH]c4=O)[C@@H]4OC(Cc5ccccc5)O[C@@H]43)[C@@H](O)[C@H]2O)c(=O)[nH]1 (some centres not stated)
pEC50 [4]: 6.85

B[P@@](=O)(OC[C@H]1O[C@@H](n2cc(OC)c(=O)[nH]c2=O)[C@H](O)[C@@H]1O)OP(=O)(O)OP(=O)(O)O
Activity [1]: inactive | pEC50 [2]: 4.95 | Activity [3]: inactive

O=c1ccn([C@@H]2O[C@H](COP(=O)(O)OP(=O)(O)OP(=O)(O)O)[C@@H](O)[C@H]2O)c(=O)[nH]1 [URIDINE TRIPHOSPHATE]
pEC50 [5]: 6.05

B[P@@](=O)(OC[C@H]1O[C@@H](n2cc(OC)c(=O)[nH]c2=O)[C@H](O)[C@@H]1O)OP(=O)(O)O
pEC50 [2]: 8.10 | metabolised at 3 h [6]: 28% | Drug metabolism [7]: Active | Drug metabolism [8]: Active | half-life [9]: 21 h | metabolised at 2 h [10]: 15%

B[P@@](=O)(OC[C@H]1O[C@@H](n2cc(OC)c(=O)[nH]c2=O)[C@H](O)[C@@H]1O)OP(=O)(O)OP(=O)(O)OC[C@H]1O[C@@H](n2cc(OC)c(=O)[nH]c2=O)[C@H](O)[C@@H]1O
Activity [1]: inactive | pEC50 [2]: 7.22 | Ratio EC50 [11]: 2.5 | Activity [3]: inactive

O=c1ccn([C@@H]2O[C@H](COP(=O)(O)OP(=O)(O)O)[C@@H](O)[C@H]2O)c(=O)[nH]1 [URIDINE_DIPHOSPHATE]
pEC50 [12]: 7.33 | pEC50 [2]: 6.82 | half-life [13]: 288 h | Activity [14]: 50% | Drug metabolism [7]: Active | Drug metabolism [8]: Active | half-life [9]: 2.4 h | pEC50 [4]: 6.30

BP(=O)(OC[C@H]1O[C@@H](n2cc(OC)c(=O)[nH]c2=O)[C@H](O)[C@@H]1O)OP(=O)(O)O (some centres not stated)
half-life [13]: 16.9 h
